# Screening results: PubChem BioAssay, Broad Institute
# IDH1 mut inh: inhibitors of IDH1 R132H reductase, primary screen, biochemical, plate reader, single point; Isocitrate dehydrogenase [NADP] cytoplasmic (Homo sapiens), O75874; diaphorase/resazurin fluorescence, 60 min; inhibition, % at 10 µM; 70,000 tested, 0.18% active; AID 624101, 2012; in the data active = inhibition above about 34%;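 note: 0% = DMSO and 100% = no enzyme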
# T cruzi growth-1: T. cruzi intracellular proliferation inhibitors, primary screen, cell-based, beta-gal Tulahuen parasites, NIH3T3 host, luminescence; T. cruzi beta-gal in NIH3T3, GalScreen luminescence, 90 h; inhibition, % at 8.34 µM; 77,000 tested, 5.9% active; AID 624255, 2012;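 active = mean inhibition above about 93%, with at least 55% of replicates each passing it, limit read from the data, passing the limit was not always enough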
# GASC1 inh: inhibitors of GASC-1 (KDM4C) histone demethylase, primary screen, biochemical, single concentration HTS | GST-KDM4C 2-372, H3K9me3 peptide, LANCE TR-FRET | inhibition, % at 12.5 µM | 96,000 tested, 0.15% active;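 active = mean replicate inhibition above about 25%, with at least 55% of replicates also reaching it, limit read from the data, passing the limit was not always enough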
# Target sequence (Q9H3R0 2-372 limits assumed): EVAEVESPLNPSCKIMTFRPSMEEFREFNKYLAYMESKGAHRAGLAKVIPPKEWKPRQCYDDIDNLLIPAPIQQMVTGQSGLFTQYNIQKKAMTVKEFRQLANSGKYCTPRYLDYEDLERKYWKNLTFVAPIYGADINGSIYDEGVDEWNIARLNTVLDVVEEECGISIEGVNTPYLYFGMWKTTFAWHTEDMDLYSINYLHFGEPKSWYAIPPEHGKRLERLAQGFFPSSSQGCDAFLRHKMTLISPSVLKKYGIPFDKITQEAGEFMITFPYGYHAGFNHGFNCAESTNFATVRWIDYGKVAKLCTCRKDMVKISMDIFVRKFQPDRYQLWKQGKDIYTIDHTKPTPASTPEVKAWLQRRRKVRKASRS
#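 Compound: one test concentration per compound; Material: GST-GASC-1 enzyme fragment 2-372; Amount: GASC-1 enzyme at 10 nM final in reaction; Also added: H3K9me3 peptide substrate, Fe(II), 2-oxoglutarate; Technique: LANCE TR-FRET; Times: 30 min demethylation and 1 h detection at room temperature.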
# Pf Dd2 growth: P. falciparum Dd2 growth inhibitors, primary screen, SYBR Green fluorescence, single dose replicates; activity change, % at 10 µM; 72 h; hits give low values; 94,000 tested, 2.3% active; in the data active = activity change below about -80%
# T cruzi growth-2: T. cruzi intracellular proliferation inhibitors, confirmation, cell-based, NIH3T3 host, beta-gal parasite, luminescence, cherry-pick; shares compounds with T cruzi growth-1; T. cruzi beta-gal in NIH3T3, GalScreen luminescence, 90 h; inhibition, % at 8.35 µM; 5,600 tested, 72% active; AID 651739, 2012;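 active = mean replicate inhibition above about 95% and at least 55% of replicates individually reaching it, limit read from the data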
# T cruzi growth-3: inhibitors of intracellular T. cruzi replication, confirmation, NIH3T3 host cells, beta-gal parasites, cherry-pick, set 2. shares compounds with T cruzi growth-1. T. cruzi beta-gal in NIH3T3, GalScreen luminescence, 90 h. inhibition, % at 2.09 µM. 5,600 tested, 21% active. AID 651740, 2012;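 active = mean inhibition above about 95%, with at least 55% of replicates also reaching it, limit read from the data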;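 note: plate controls were neutral control median for no effect and positive control median for full effect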
# 3T3 cytotox: cytotoxicity in mouse NIH/3T3 fibroblasts, confirmation, cytotoxicity control for T. cruzi proliferation inhibitor project, cell-based, cherry-pick, single point | cytotoxicity (signal decrease), % at 8.35 µM | AID 651742, 2012 | NIH/3T3 viability, CellTiter-Glo ATP luminescence, 90 h | shares compounds with T cruzi growth-1 | 5,600 tested, 14% active;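 active = mean signal decrease across replicates above about 35% based on untreated-well scatter, with enough replicates individually passing, limit read from the data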;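 note: 0% = median of neutral control wells and 100% = median of positive control wells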
# 3T3 cytotox 2: NIH/3T3 fibroblast cytotoxicity, confirmation, cytotoxicity control, cell-based, cherry-pick, single point, set 2; shares compounds with T cruzi growth-1; NIH/3T3 viability, CellTiter-Glo ATP luminescence, 90 h; inhibition, % at 24.9 µM; 5,600 tested, 56% active; AID 651744, 2012;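 active = mean loss of cell viability signal at or above a set limit, and enough replicates individually reaching it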;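 note: 0% = median of neutral control wells and 100% = median of positive control wells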
# An asterisk follows results filed as active; ? = inconclusive; . = no result given; ! = not confirmed by another sample. The list is not random: actives were taken first. Their share in the collection is about 5.8%.
SMILES,IDH1 mut inh,T cruzi growth-1,GASC1 inh,Pf Dd2 growth,T cruzi growth-2,T cruzi growth-3,3T3 cytotox,3T3 cytotox 2
COc1cccc(NC(=O)N(C)C[C@@H]2Oc3cc(-c4ccccc4F)ccc3S(=O)(=O)N([C@@H](C)CO)C[C@H]2C)c1,-3,68,-1,-14,.,.,.,.
C[C@@H]1CN([C@@H](C)CO)C(=O)c2cc(NC(=O)c3ccncc3)ccc2O[C@@H](C)CCCCO[C@@H]1CN(C)S(=O)(=O)c1ccc(F)cc1,2,-7,-1,-45,.,.,.,.
C[C@@H]1CN([C@H](C)CO)C(=O)c2cc(C3=CCCCC3)cnc2O[C@@H]1CN(C)C(=O)c1cccc(F)c1,-1,36,1,-27,.,.,.,.
C[C@H]1CN([C@@H](C)CO)S(=O)(=O)c2ccc(C3=CCCC3)cc2O[C@H]1CN(C)Cc1ccccc1F,0,94,-3,-44,.,.,.,.
COc1cccc(-c2ccc3c(c2)[C@H]2[C@H](CCN2C(=O)C2CCOCC2)[C@H](CO)N3)c1,.,?,-2,-24,103*,65,3,20
CNC(=O)C[C@@H]1CC[C@H]2[C@H](COc3ccc(NC(=O)Cc4cccs4)cc3C(=O)N2C)O1,.,7,3,4,.,.,.,.
C[C@H]1CN([C@@H](C)CO)S(=O)(=O)c2ccc(C#Cc3ccccn3)cc2O[C@H]1CN(C)Cc1ccccc1,0,113*,-2,-63,109*,76,17,26
C[C@H]1CCCCO[C@@H](CN(C)Cc2ccc(C(F)(F)F)cc2)[C@@H](C)CN([C@@H](C)CO)C(=O)c2cc(NC(=O)Nc3ccc(C(F)(F)F)cc3)ccc2O1,.,?,3,-83*,?,113*,38*,0
C[C@@H]1CN([C@H](C)CO)C(=O)c2cc(Br)cnc2O[C@@H]1CN(C)C(=O)C1CCCCC1,0,.,1,21,.,.,.,.
O=C(NC1CCC1)[C@@H]1[C@@H](CO)[C@@H]2Cn3c(ccc(-c4cccc(F)c4)c3=O)[C@H]1N2Cc1cocn1,.,100*,0,.,61,17,21,12
C[C@@H]1CCCCO[C@@H](CN(C)C(=O)Cc2ccccc2)[C@H](C)CN([C@H](C)CO)C(=O)c2cc(NC(=O)NC3CCCCC3)ccc2O1,0,100*,1,-17,108*,26,10,26*
C[C@@H]1CCCCO[C@@H](CN(C)S(C)(=O)=O)[C@@H](C)CN([C@H](C)CO)C(=O)c2cc(N(C)C)ccc2O1,.,101*!,4,12,3,-21,-11,-11
CSc1ccccc1NC(=O)CN(c1cc(Cl)ccc1C)S(C)(=O)=O,0,.,.,.,.,.,.,.
O=C(O)CCC1OC(=O)C(=O)C1c1ccccc1 (stereo not given),0,.,.,.,.,.,.,.
COc1ccc(C#Cc2ccc3c(c2)O[C@@H](CN(C)C(C)=O)[C@@H](C)CN([C@H](C)CO)S3(=O)=O)cc1,-2,93,-4,-78,.,.,.,.
CCNC(=O)[C@H]1[C@H](CO)[C@H]2Cn3c(ccc(C4=CCCCC4)c3=O)[C@@H]1N2Cc1cocn1,.,?,6,0,1,-16,-14,-17
CCc1ccc(OCC(=O)Nc2ccccc2-c2nc3ccccc3s2)cc1,0,.,.,.,.,.,.,.
